Source: ChEMBL document CHEMBL3627671, “Novel derivatives of nitro-substituted salicylic acids: Synthesis, antimicrobial activity and cytotoxicity” (Bioorg Med Chem, 2015)
≈ marks a conversion by molar mass, not a printed value.

What was measured:
Format in all cases: functional
[1] = test system: Mycobacterium tuberculosis; experiment: Antimycobacterial activity against Mycobacterium tuberculosis H37Rv 331/88 after 14 days; settings: H37Rv 331/88, 336 h
[2] = test system: Mycobacterium tuberculosis; experiment: Antimycobacterial activity against Mycobacterium tuberculosis H37Rv 331/88 after 21 days; settings: H37Rv 331/88, 504 h
[3] = test system: Mycobacterium avium; experiment: Antimycobacterial activity against Mycobacterium avium 330/80 after 14 days; settings: 330/80, 336 h
[4] = test system: Mycobacterium avium; experiment: Antimycobacterial activity against Mycobacterium avium 330/80 after 21 days; settings: 330/80, 504 h
[5] = test system: Mycobacterium kansasii; experiment: Antimycobacterial activity against Mycobacterium kansasii 235/80 after 7 days; settings: 235/80, 168 h
In short: (§1)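 Šula's semisynthetic medium micromethod at 37 °C, read after 7, 14 and 21 days. The 1.0 McFarland suspension was diluted 10^-4. MIC determined. 6509/96 is a clinical isolate.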

[6] = test system: Mycobacterium kansasii; experiment: Antimycobacterial activity against Mycobacterium kansasii 235/80 after 14 days; settings: 235/80, 336 h; in short: as §1
[7] = test system: Mycobacterium kansasii; experiment: Antimycobacterial activity against Mycobacterium kansasii 235/80 after 21 days; settings: 235/80, 504 h; in short: as §1
[8] = test system: Mycobacterium kansasii; experiment: Antimycobacterial activity against Mycobacterium kansasii 6509/96 after 7 days; settings: 6509/96, 168 h; in short: as §1
[9] = test system: Mycobacterium kansasii; experiment: Antimycobacterial activity against Mycobacterium kansasii 6509/96 after 14 days; settings: 6509/96, 336 h; in short: as §1
[10] = test system: Mycobacterium kansasii; experiment: Antimycobacterial activity against Mycobacterium kansasii 6509/96 after 21 days; settings: 6509/96, 504 h; in short: as §1
[11] = test system: Staphylococcus aureus; experiment: Antibacterial activity against Staphylococcus aureus CCM 4516/08 after 24 hrs by microdilution broth method; settings: CCM 4516/08, 24 h
[12] = test system: Staphylococcus aureus; experiment: Antibacterial activity against Staphylococcus aureus CCM 4516/08 after 48 hrs by microdilution broth method; settings: CCM 4516/08, 48 h
[13] = test system: Staphylococcus aureus; experiment: Antibacterial activity against methicillin-resistant Staphylococcus aureus H 5996/08 after 24 hrs by microdilution broth method; settings: H 5996/08, 24 h
[14] = test system: Staphylococcus aureus; experiment: Antibacterial activity against methicillin-resistant Staphylococcus aureus H 5996/08 after 48 hrs by microdilution broth method; settings: H 5996/08, 48 h
[15] = test system: Staphylococcus epidermidis; experiment: Antibacterial activity against Staphylococcus epidermidis H 6966/08 after 24 hrs by microdilution broth method; settings: H 6966/08, 24 h
In short: (§2)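 Mueller-Hinton broth microdilution (modified M07-A07), pH 7.4 (±0.2). Compounds dissolved in DMSO, tested at final 500 to 0.49 µmol/L. Inoculum in sterile water matched to 0.5 McFarland. Incubated in the dark, humid atmosphere, 35 °C, read at 24 and 48 h visually and at 540 nm. MIC taken as ≥95% growth reduction (IC95) versus control.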

[16] = test system: Staphylococcus epidermidis; experiment: Antibacterial activity against Staphylococcus epidermidis H 6966/08 after 48 hrs by microdilution broth method; settings: H 6966/08, 48 h; in short: as §2
[17] = test system: Enterococcus sp.; experiment: Antibacterial activity against Enterococcus sp. J 14365/08 after 24 hrs by microdilution broth method; settings: J 14365/08, 24 h; in short: as §2
[18] = test system: Enterococcus sp.; experiment: Antibacterial activity against Enterococcus sp. J 14365/08 after 48 hrs by microdilution broth method; settings: J 14365/08, 48 h; in short: as §2
[19] = test system: Escherichia coli; experiment: Antibacterial activity against Escherichia coli CCM4517 after 24 hrs by microdilution broth method; settings: CCM4517, 24 h; in short: as §2
[20] = test system: Escherichia coli; experiment: Antibacterial activity against Escherichia coli CCM4517 after 48 hrs by microdilution broth method; settings: CCM4517, 48 h; in short: as §2
[21] = test system: Klebsiella pneumoniae; experiment: Antibacterial activity against Klebsiella pneumoniae D 11750/08 after 24 hrs by microdilution broth method; settings: D 11750/08, 24 h; in short: as §2
[22] = test system: Klebsiella pneumoniae; experiment: Antibacterial activity against Klebsiella pneumoniae D 11750/08 after 48 hrs by microdilution broth method; settings: D 11750/08, 48 h; in short: as §2
[23] = test system: Klebsiella pneumoniae; experiment: Antibacterial activity against ESBL-positive Klebsiella pneumoniae J 14368/08 after 24 hrs by microdilution broth method; settings: J 14368/08, 24 h; in short: as §2
[24] = test system: Klebsiella pneumoniae; experiment: Antibacterial activity against ESBL-positive Klebsiella pneumoniae J 14368/08 after 48 hrs by microdilution broth method; settings: J 14368/08, 48 h; in short: as §2
[25] = test system: Pseudomonas aeruginosa; experiment: Antibacterial activity against Pseudomonas aeruginosa CCM 1961 after 24 hrs by microdilution broth method; settings: CCM 1961, 24 h; in short: as §2
[26] = test system: Pseudomonas aeruginosa; experiment: Antibacterial activity against Pseudomonas aeruginosa CCM 1961 after 48 hrs by microdilution broth method; settings: CCM 1961, 48 h; in short: as §2
[27] = test system: Candida albicans; experiment: Antifungal activity against Candida albicans ATCC 44859 after 24 hrs by microdilution broth method; settings: ATCC 44859, 24 h
In short: (§3)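 CLSI M27-A3 broth microdilution in RPMI 1640 with glutamine, buffered to pH 7.0 with MOPS; DMSO diluent. Yeast inoculum 5 × 10^3 ± 0.2 CFU/mL. Moulds grown on Sabouraud agar 3–10 days before spore harvest, final inoculum 0.5-5 × 10^4 CFU/mL, checked in a Bürker chamber. Incubated dark, humid, 35 °C, read at 24 and 48 h visually and at 540 nm. MIC taken as ≥80% (yeasts) or ≥50% (filamentous) growth reduction versus control.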

[28] = test system: Candida albicans; experiment: Antifungal activity against Candida albicans ATCC 44859 after 48 hrs by microdilution broth method; settings: ATCC 44859, 48 h; in short: as §3
[29] = test system: Candida tropicalis; experiment: Antifungal activity against Candida tropicalis 156 after 24 hrs by microdilution broth method; settings: Candida tropicalis, 156, 24 h; in short: as §3
[30] = test system: Candida tropicalis; experiment: Antifungal activity against Candida tropicalis 156 after 48 hrs by microdilution broth method; settings: Candida tropicalis, 156, 48 h; in short: as §3
[31] = test system: Pichia kudriavzevii; experiment: Antifungal activity against Candida krusei E28 after 24 hrs by microdilution broth method; settings: E28, 24 h; in short: as §3
[32] = test system: Pichia kudriavzevii; experiment: Antifungal activity against Candida krusei E28 after 48 hrs by microdilution broth method; settings: E28, 48 h; in short: as §3
[33] = test system: Nakaseomyces glabratus; experiment: Antifungal activity against Candida glabrata 20/I after 24 hrs by microdilution broth method; in short: as §3
[34] = test system: Nakaseomyces glabratus; experiment: Antifungal activity against Candida glabrata 20/I after 48 hrs by microdilution broth method; in short: as §3
[35] = test system: Trichosporon asahii; experiment: Antifungal activity against Trichosporon asahii 1188 after 24 hrs by microdilution broth method; settings: Trichosporon asahii, 1188, 24 h; in short: as §3
[36] = test system: Trichosporon asahii; experiment: Antifungal activity against Trichosporon asahii 1188 after 48 hrs by microdilution broth method; settings: Trichosporon asahii, 1188, 48 h; in short: as §3
[37] = test system: Aspergillus fumigatus; experiment: Antifungal activity against Aspergillus fumigatus 231 after 24 hrs by microdilution broth method; settings: Aspergillus fumigatus, 231, 24 h; in short: as §3
[38] = test system: Aspergillus fumigatus; experiment: Antifungal activity against Aspergillus fumigatus 231 after 48 hrs by microdilution broth method; settings: Aspergillus fumigatus, 231, 48 h; in short: as §3
[39] = test system: Lichtheimia corymbifera; experiment: Antifungal activity against Absidia corymbifera 272 after 24 hrs by microdilution broth method; settings: Lichtheimia corymbifera, 272, 24 h; in short: as §3
[40] = test system: Lichtheimia corymbifera; experiment: Antifungal activity against Absidia corymbifera 272 after 48 hrs by microdilution broth method; settings: Lichtheimia corymbifera, 272, 48 h; in short: as §3
[41] = test system: Trichophyton mentagrophytes; experiment: Antifungal activity against Trichophyton mentagrophytes 445 after 24 hrs by microdilution broth method; settings: Trichophyton mentagrophytes, 445, 24 h
[42] = test system: Trichophyton mentagrophytes; experiment: Antifungal activity against Trichophyton mentagrophytes 445 after 48 hrs by microdilution broth method; settings: Trichophyton mentagrophytes, 445, 48 h

O=C(Nc1ccc([N+](=O)[O-])cc1)c1cccc([N+](=O)[O-])c1O
MIC [1]: 32 µM (≈ 9.7 µg/mL)
MIC [2]: 32 µM (≈ 9.7 µg/mL)
MIC [3]: 125 µM (≈ 37.9 µg/mL)
MIC [4]: 125 µM (≈ 37.9 µg/mL)
MIC [5]: 32 µM (≈ 9.7 µg/mL)
MIC [6]: 62.5 µM (≈ 19 µg/mL)
MIC [7]: 125 µM (≈ 37.9 µg/mL)
MIC [8]: 62.5 µM (≈ 19 µg/mL)
MIC [9]: 125 µM (≈ 37.9 µg/mL)
MIC [10]: 125 µM (≈ 37.9 µg/mL)

O=C(Nc1cccc(Br)c1)c1ccc([N+](=O)[O-])cc1O
MIC [1]: 16 µM (≈ 5.39 µg/mL)
MIC [2]: 16 µM (≈ 5.39 µg/mL)
MIC [3]: 32 µM (≈ 10.8 µg/mL)
MIC [4]: 62.5 µM (≈ 21.1 µg/mL)
MIC [5]: 8 µM (≈ 2.7 µg/mL)
MIC [6]: 16 µM (≈ 5.39 µg/mL)
MIC [7]: 16 µM (≈ 5.39 µg/mL)
MIC [8]: 16 µM (≈ 5.39 µg/mL)
MIC [9]: 16 µM (≈ 5.39 µg/mL)
MIC [10]: 16 µM (≈ 5.39 µg/mL)
MIC [11]: 3.9 µM (≈ 1.31 µg/mL)
MIC [12]: 3.9 µM (≈ 1.31 µg/mL)
MIC [13]: 3.9 µM (≈ 1.31 µg/mL)
MIC [14]: 3.9 µM (≈ 1.31 µg/mL)
MIC [15]: 3.9 µM (≈ 1.31 µg/mL)
MIC [16]: 3.9 µM (≈ 1.31 µg/mL)
MIC [17]: 500 µM (≈ 169 µg/mL)
MIC [18]: 500 µM (≈ 169 µg/mL)
MIC [19]: 500 µM (≈ 169 µg/mL)
MIC [20]: > 500 µM
MIC [21]: 500 µM (≈ 169 µg/mL)
MIC [22]: 500 µM (≈ 169 µg/mL)
MIC [23]: 500 µM (≈ 169 µg/mL)
MIC [24]: 500 µM (≈ 169 µg/mL)
MIC [25]: > 500 µM
MIC [26]: > 500 µM
MIC [27]: > 500 µM
MIC [28]: > 500 µM
MIC [29]: > 500 µM
MIC [30]: > 500 µM
MIC [31]: 62.5 µM (≈ 21.1 µg/mL)
MIC [32]: 250 µM (≈ 84.3 µg/mL)
MIC [33]: > 500 µM
MIC [34]: > 500 µM
MIC [35]: 31.2 µM (≈ 10.5 µg/mL)
MIC [36]: 125 µM (≈ 42.1 µg/mL)
MIC [37]: > 500 µM
MIC [38]: > 500 µM
MIC [39]: 250 µM (≈ 84.3 µg/mL)
MIC [40]: 500 µM (≈ 169 µg/mL)
MIC [41]: 62.5 µM (≈ 21.1 µg/mL)
MIC [42]: 250 µM (≈ 84.3 µg/mL)

O=C(Nc1cccc(F)c1)c1ccc([N+](=O)[O-])cc1O
MIC [1]: 16 µM (≈ 4.42 µg/mL)
MIC [2]: 16 µM (≈ 4.42 µg/mL)
MIC [3]: 62.5 µM (≈ 17.3 µg/mL)
MIC [4]: 125 µM (≈ 34.5 µg/mL)
MIC [5]: 16 µM (≈ 4.42 µg/mL)
MIC [6]: 16 µM (≈ 4.42 µg/mL)
MIC [7]: 32 µM (≈ 8.84 µg/mL)
MIC [8]: 16 µM (≈ 4.42 µg/mL)
MIC [9]: 32 µM (≈ 8.84 µg/mL)
MIC [10]: 32 µM (≈ 8.84 µg/mL)
MIC [11]: 15.6 µM (≈ 4.31 µg/mL)
MIC [12]: 31.2 µM (≈ 8.63 µg/mL)
MIC [13]: 15.6 µM (≈ 4.31 µg/mL)
MIC [14]: 31.2 µM (≈ 8.63 µg/mL)
MIC [15]: 15.6 µM (≈ 4.31 µg/mL)
MIC [16]: 31.2 µM (≈ 8.63 µg/mL)
MIC [17]: 500 µM (≈ 138 µg/mL)
MIC [18]: > 500 µM
MIC [19]: 250 µM (≈ 69.1 µg/mL)
MIC [20]: 250 µM (≈ 69.1 µg/mL)
MIC [21]: 500 µM (≈ 138 µg/mL)
MIC [22]: > 500 µM
MIC [23]: 500 µM (≈ 138 µg/mL)
MIC [24]: 500 µM (≈ 138 µg/mL)
MIC [25]: > 500 µM
MIC [26]: > 500 µM
MIC [27]: 250 µM (≈ 69.1 µg/mL)
MIC [28]: 500 µM (≈ 138 µg/mL)
MIC [29]: 250 µM (≈ 69.1 µg/mL)
MIC [30]: 500 µM (≈ 138 µg/mL)
MIC [31]: 62.5 µM (≈ 17.3 µg/mL)
MIC [32]: 62.5 µM (≈ 17.3 µg/mL)
MIC [33]: > 500 µM
MIC [34]: > 500 µM
MIC [35]: 250 µM (≈ 69.1 µg/mL)
MIC [36]: 250 µM (≈ 69.1 µg/mL)
MIC [37]: 250 µM (≈ 69.1 µg/mL)
MIC [38]: 250 µM (≈ 69.1 µg/mL)
MIC [39]: 250 µM (≈ 69.1 µg/mL)
MIC [40]: 250 µM (≈ 69.1 µg/mL)
MIC [41]: 500 µM (≈ 138 µg/mL)
MIC [42]: 500 µM (≈ 138 µg/mL)
